Molecules are shown by their SMILES.

The term ED50 denotes the dose at which the effect has come halfway, by size or by number of responders. One may read the IC50 as the point on the concentration scale where inhibition reaches its midpoint. Low values mean greater potency in that assay, high ones weaker potency in that assay. What is called logP is the decadic logarithm of the partition coefficient of the neutral form, usually between octanol and water. A high value points to a more lipophilic compound.

Data set [1] has as its target Albumin (Homo sapiens, UniProt P02768). In words: Human serum albumin index was measured by retention time on an HPLC column containing human albumin. The method in brief: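 HPLC on a column containing human serum albumin. Retention volume of each compound is divided by that of a reference standard and normalized so the standard equals 100.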
Data set [2] deals with Mus musculus. Nature of the data set: Anticonvulsant activity measured by its ability to protect against audiogenic seizure in DBA/2 mice when dosed intraperitoneally 30 min prior to seizure induction. Format: functional. Particulars: ip. An outline of the steps: (§1)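 DBA/2 mice, compound dosed intraperitoneally 30 min before induction of audiogenic seizures. Reported as ED50 (mg/kg and μmol/kg) or as number protected/number tested at a single dose. For some compounds the test was run 10 min after dosing.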

Data set [3] in a line: Protein binding index(PBI) is the ratio of binding affinities for the displacement of [3H]-glycine from rat cortical membranes in the presence and absence of 0.2% human serum albumin. To be noted: Membrane. It counts as functional, cell membranes. An outline of the steps: (§2)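 [³H]glycine displacement from rat cortical membranes, with and without 0.2% (w/v) human serum albumin. Separation by centrifugation. Index = IC50 with albumin / IC50 without albumin.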
Background: Loss of bound radioactivity is the signal in a displacement assay; it reports binding, not function.

Data set [4] is filed under the species Rattus norvegicus. Nature of the data set: Clearance into cortex from rat plasma or PBS. Format: ADME, organism-based. Particulars: in vivo. The method in brief:
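Rat in situ brain perfusion (Takasato method, Gratton modifications). Compound is dissolved in phosphate-buffered saline and perfused 10 s, or dissolved in rat plasma and perfused 60 s. Drug in cortex is measured and clearance from the perfusate into cortex is calculated (mL s⁻¹ g⁻¹ × 10⁴). Mean with SEM, n = 4.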

The target in data set [5] is Glutamate NMDA receptor. In words: Affinity for the glycine binding site on rat N-methyl-D-aspartate glutamate receptor 1, determined by displacement of the glycine site antagonist [3H]L-689,560 from rat cortical membranes. It counts as cell membranes, Membrane.
Data set [6] is described as follows: Partition coefficient (logP). It counts as physicochemical. To be noted: octanol/water. The method in brief: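 Octanol/pH 7.4 buffer partition; values were either measured or calculated from tables of π values.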
For data set [7], the system named is Mus musculus. In words: Anti convulsant activity of compound was measured by its ability to protect against audiogenic seizure in DBA/2 mice when dosed intraperitoneally 30 min prior to seizure induction. Format: functional. To be noted: ip. An outline of the steps:
as §1

Data set [8] in a line: protein binding index(PBI) is the ratio of binding affinities for the displacement of [3H]- glycine from rat cortical membranes in the presence and absence of 0.2% human serum albumin. Format: cell membranes. Particulars: Membrane. An outline of the steps:
as §2

For data set [9], the target named is Glutamate NMDA receptor (Rattus norvegicus) (UniProt P35439+Q00959+Q00960+Q00961+Q62645+Q8VHN2+Q9R1M7). In words: Protein binding index(PBI) reflects the relative displacement of [3H]glycine from rat cortical membranes in the presence and absence of 0.2% human serum albumin. Format: cell membranes. To be noted: Membrane. An outline of the steps: as §2
For data set [10], the system named is Mus musculus. Nature of the data set: Ability of intravenously administered compound to prevent seizures, induced by NMDLA (500 mg/kg sc) in mice, in the presence of 60 mg/kg of warfarin. To be noted: route intravenous. Format: functional. The method in brief: (§3)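 Swiss Webster mice; seizures induced by N-methyl-D,L-aspartate 500 mg/kg sc. Test compound given iv 15 min before NMDLA. Where warfarin is used, it is given iv 15 min before the test compound.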

In data set [11] the test system is Mus musculus. In words: Ability of intravenously administered compound to prevent seizures, induced by NMDLA (500 mg/kg sc) in mice, in the presence of 100 mg/kg of warfarin. Format: functional. Particulars: route intravenous. An outline of the steps: as §3
Data set [12] deals with Mus musculus. In words: Ability of intravenously administered compound to prevent seizures, induced by NMDLA (500 mg/kg sc) in mice. It counts as functional. The method in brief: as §3

Chain of Albumin (P02768 whole entry): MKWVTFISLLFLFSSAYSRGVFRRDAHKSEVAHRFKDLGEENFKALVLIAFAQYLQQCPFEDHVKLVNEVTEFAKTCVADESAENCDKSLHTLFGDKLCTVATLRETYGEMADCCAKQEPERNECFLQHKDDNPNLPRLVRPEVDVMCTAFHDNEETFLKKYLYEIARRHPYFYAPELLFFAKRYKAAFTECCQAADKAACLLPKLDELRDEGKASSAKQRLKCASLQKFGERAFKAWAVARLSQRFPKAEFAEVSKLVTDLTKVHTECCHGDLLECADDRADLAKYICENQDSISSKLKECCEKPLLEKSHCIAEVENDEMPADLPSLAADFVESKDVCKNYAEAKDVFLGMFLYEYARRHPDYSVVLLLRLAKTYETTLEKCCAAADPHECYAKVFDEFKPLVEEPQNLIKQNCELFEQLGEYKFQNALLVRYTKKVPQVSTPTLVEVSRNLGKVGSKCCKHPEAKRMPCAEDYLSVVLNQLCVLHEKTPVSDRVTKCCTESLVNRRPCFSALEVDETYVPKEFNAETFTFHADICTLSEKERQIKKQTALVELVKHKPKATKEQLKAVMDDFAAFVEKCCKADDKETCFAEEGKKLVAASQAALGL

In turn, `Oc1nc2cc(Cl)ccc2c(O)c1-c1ccc(Oc2ccccc2)cc1` yielded an HSAI in data set [1] of 159. The median effective dose (ED50) in data set [2] worked out at 8.3 mg/kg.

Consider `C=C(C)COc1cccc(C2=C(O)/C(=C/CC)NC2=O)c1`, for which, in [1], the HSAI was 13. Moreover, the PBI in [3] came to 12.1.

`Cc1ccc(-c2c(O)c3ccc(Cl)cc3[nH]c2=O)o1` returned an HSAI in data set [1] of 8. Also, in data set [4], the Cortex_Clearance is reported as 4.4 ml s-1 (10e4*g)-1. Further, the IC50 in data set [5] amounted to 481 nM.

In data set [1], `O=c1[nH]c2cc(Cl)c(Cl)c([N+](=O)[O-])c2[nH]c1=O` [LICOSTINEL] gave an HSAI of 28. Also, it took a dose of 3.3 mg/kg to reach the 50% effect level in data set [2] (ED50). This molecule also showed a half-inhibitory concentration (IC50) in [5] of 2.8 nM.

In the case of `O=c1[nH]c2cc(Cl)ccc2c(O)c1-c1ccccc1`, the log partition coefficient (logP) in [6] came to 1.6. The same molecule came in with an HSAI in data set [1] of 10. The same molecule showed an ED50 in data set [7] of 4.5 mg/kg. The PBI in data set [8] stood at 37.

Take `Nc1c(-c2ccccc2)c(O)nc2cc(Cl)ccc12`: the PBI in data set [9] stood at 3.7.

`O=c1[nH]c2cc(Cl)ccc2c(O)c1-c1cccc(Oc2ccccc2)c1` gave a log partition coefficient (logP) in [6] of 2.9. In data set [1], this molecule returned an HSAI of 100. Also, in [4], the Cortex_Clearance was 0 ml s-1 (10e4*g)-1. The ED50 in data set [10] was 1.9 mg/kg; in [11] it was 0.64 mg/kg; in data set [12] it was 3.6 mg/kg; in data set [2], 0.88 mg/kg. For the same molecule, in data set [9], the PBI is 94.

With `COCOc1ccc(Cc2cccc(-c3c(O)c4ccc(Cl)cc4[nH]c3=O)c2)cc1`, the log partition coefficient (logP) in data set [6] was found to be 3.34. The molecule further displayed an HSAI in data set [1] of 78. For the same molecule, it took a dose of 0.5 mg/kg to reach the 50% effect level in [7] (ED50). In addition, in [5], the IC50 came out at 2.2 nM.

Take `Oc1nc2ccccc2c(O)c1-c1ccccc1`: the ED50 in [2] came out at 10.9 mg/kg. Besides, in [9], the PBI was found to be 3.1.

`Oc1nc2cc(Cl)ccc2c2oc3ccccc3c12`: the lipophilicity (logP) in [6] amounted to 4.34. The molecule also yielded an HSAI in data set [1] of 70. In addition, the PBI in data set [9] is 28.5.

Molecule `O=C1Nc2cc(Cl)ccc2CC1[N+](=O)[O-]` (stereo not drawn) registered a lipophilicity (logP) in data set [6] of 0.62. The molecule further displayed an HSAI in data set [1] of 7. Further, the 50% effect level in [2] (ED50) was put at a dose of 13.5 mg/kg.

Turning to `O=C(/C=C/c1c(C(=O)O)[nH]c2cc(Cl)cc(Cl)c12)Nc1ccccc1`, the log partition coefficient (logP) in data set [6] came to 2.24. This molecule displayed an HSAI in data set [1] of 197. In [5], the IC50 was 1 nM.

In [6], `N[C@H](Cc1cc(I)c(OCCc2ccc(O)cc2)c(I)c1)C(=O)O` registered a log partition coefficient (logP) of 2. This molecule showed an HSAI in data set [1] of 16. This molecule also registered a PBI in data set [9] of 41. The molecule further came in with an IC50 in [5] of 426 nM.

For the molecule `NCc1ccc(CC(=O)N[C@H]2C[C@H](C(=O)O)Nc3cc(Cl)cc(Cl)c32)cc1`, the HSAI in data set [1] amounted to 2. The same molecule came in with a 50% effective dose (ED50) in [2] of 30 mg/kg. The molecule also registered a PBI in data set [9] of 1.1. For the same molecule, in data set [5], the 50% inhibitory concentration (IC50) came to 38.5 nM.

Molecule `Oc1nc2cc(Cl)ccc2c(O)c1-c1cccc(Oc2ccsc2)c1` showed an ED50 in [2] of 0.75 mg/kg. In data set [9], this molecule returned a PBI of 127.

In the case of `Oc1ccccc1-c1cc2ccc(Cl)cc2nc1O`, the HSAI in data set [1] turned out to be 15. Besides, in [9], the PBI came out at 8.2.

For the molecule `COc1ccc(CCOc2c(I)cc(C[C@@H](N)C(=O)O)cc2I)cc1`, the lipophilicity (logP) in data set [6] worked out at 2.65. The molecule also showed an HSAI in [1] of 32. The molecule further registered a PBI in [9] of 11.7. Further, the concentration for half-maximal inhibition (IC50) in data set [5] worked out at 545 nM.

As to `CC/C=C1\NC(=O)C(c2cccc(Oc3ccccc3)c2)=C1O`, the HSAI in data set [1] worked out at 42. The molecule also had a PBI in data set [9] of 32. In data set [5], this molecule returned an IC50 of 684 nM.

In data set [1], `COC(=O)c1c(O)c2ccc(Cl)cc2[nH]c1=O` displayed an HSAI of 3. In addition, in [4], the Cortex_Clearance is on record as 2.8 ml s-1 (10e4*g)-1. In addition, the PBI in data set [9] was 5.4.

In turn, `COc1ccc(Cc2cccc(-c3c(O)c4ccc(Cl)cc4[nH]c3=O)c2)cc1` showed a lipophilicity (logP) in data set [6] of 2.81. The molecule also came in with an HSAI in [1] of 97. The molecule also came in with a 50% effective dose (ED50) in data set [2] of 0.7 mg/kg. This molecule had a PBI in data set [9] of 193. Also, the half-maximal inhibitory concentration (IC50) in data set [5] was 4.5 nM.

Regarding `O=C(O)c1cc(O)c2c(Cl)cc(Cl)cc2n1`, the lipophilicity (logP) in data set [6] was -0.44. The HSAI in [1] came out at 5. The molecule also registered a PBI in data set [9] of 26.5.

For the molecule `Oc1nc2cc(Cl)ccc2c(O)c1-c1cccc(Cc2ccccc2)c1`, the 50% effect level in data set [2] (ED50) was put at a dose of 1.3 mg/kg. In [9], this molecule came in with a PBI of 758.

In turn, `O=C(CC1CCc2cc(Br)cc3[nH]c(=O)c(=O)n1c23)Nc1ccccc1` (stereo not drawn) registered a logP in data set [6] of 2.78. Also, the HSAI in data set [1] is 24. For the same molecule, the IC50 in data set [5] was 24 nM.

The record behind these values is ChEMBL document CHEMBL1130334, “Effect of plasma protein binding on in vivo activity and brain penetration of glycine/NMDA receptor antagonists” (J Med Chem, 1997).
